UCH37 DUB inh – human UCH37 deubiquitinating enzyme inhibition | Q9Y5K5 | purified proteasome/UCH37, Ub-AMC cleavage fluorescence | inhibition, % (no concentration beside the values) | actives 0.33% (n = 330,000) | AID 588478;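 active = mean inhibition over replicate wells above about 20%, limit read from the data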;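 note: 0% = compound-free wells with enzyme and 100% = wells lacking proteasome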
Target sequence (Q9Y5K5 whole entry, looked up): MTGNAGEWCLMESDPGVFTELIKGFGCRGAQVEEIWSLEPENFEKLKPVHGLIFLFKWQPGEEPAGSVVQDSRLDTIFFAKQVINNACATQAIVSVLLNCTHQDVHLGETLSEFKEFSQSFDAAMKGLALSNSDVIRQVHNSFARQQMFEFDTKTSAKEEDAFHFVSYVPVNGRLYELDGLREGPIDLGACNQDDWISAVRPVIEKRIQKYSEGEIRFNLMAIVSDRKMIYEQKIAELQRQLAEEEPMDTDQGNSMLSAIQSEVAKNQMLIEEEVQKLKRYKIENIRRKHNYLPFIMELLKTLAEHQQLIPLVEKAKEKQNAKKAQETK
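system = Proteasome-associated human UCH37 deubiquitinase | amount = 0.15 nM proteasome as dispensed | medium = pH 7.4 Tris-HCl (50 mM) with ovalbumin, ATP-MgCl2, DTT | incubation = 30 min preincubation with enzyme, 25 min cleavage at room temperature | detection = AMC fluorescence 355/460 nm | read-out basis = percent inhibition | controls = no-proteasome and no-compound wells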
Apaf-1 inh – human Apaf-1 inhibition; O14727; reconstituted apoptosome caspase-3 activity, DEVD-Rh110 fluorescence; inhibition, % at 20 µM; actives 0.71% (n = 330,000); active = inhibition of at least 40% at 20 µM;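 note: plate controls were DMSO wells for no effect and DEVD-CHO caspase inhibitor wells for full effect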
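Material: reconstituted apoptosome with Apaf-1, cytochrome c, caspase-9, procaspase-3, dATP. Technique: Rh110 fluorescence intensity. Buffer or medium: pH 7.5 Hepes buffer with CHAPS, BSA, DTT. Times: 30 min plus 50 min, RT.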
MEKK2 WT-MEK5 – raises or lowers MEK5 binding to wildtype human MEKK2 PB1 domain | Q9Y2U5 | binding response (% of control), % at 10 µM | actives 1.1% (n = 290,000) | bead flow cytometry, Alexa488-MEK5 binding to MEKK2 WT; actives lie on both sides | AID 1531; in the data active = binding response below about 67% or above about 130%; inconclusive = no clear call, values can overlap the other calls; inactive = in between
UBC13 polyUb – blocks human UBC13 polyubiquitin chain formation | inhibition, % at 20 µM | AID 485273 | TR-FRET | actives 0.47% (n = 330,000); in the data active = inhibition above about 45%, passing the limit was not always enough; inconclusive = no clear call, values can overlap the other calls
Target sequence (P61088 whole entry, looked up): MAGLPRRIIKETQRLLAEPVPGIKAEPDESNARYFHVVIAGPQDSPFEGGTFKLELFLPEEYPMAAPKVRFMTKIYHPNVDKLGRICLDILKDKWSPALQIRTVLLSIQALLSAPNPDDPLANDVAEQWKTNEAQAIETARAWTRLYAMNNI
MEKK3 PB1 HTS – raises or lowers MEK5 binding to the human MEKK3 PB1 domain. actives 1.4% (n = 290,000). Q99759. bead-based flow cytometry, Alexa488-MEK5 binding to MEKK3; actives lie on both sides; 0 = blocked by unlabeled MEK5, 100 = vehicle. AID 1529. binding response (% of control), % at 10 µM;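 active = binding response more than 3 SD above or below the average of its plate-row segment, actives on both sides; inconclusive = wells at one plate position flagged as instrument error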;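 note: Alexa488 bead fluorescence after subtracting the streptavidin-only scavenger bead signal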
MEKK2mut PB1 HTS – signal of MEK5 binding to mutant human MEKK2 PB1 domain; bead flow cytometry, Alexa488-MEK5 binding to MEKK2 mutant; actives 0.35% (n = 290,000); percent response, % at 10 µM; in the data active = percent response above about 24%, passing the limit was not always enough
MEKK2wt confirm – raises or lowers MEK5 binding to wildtype human MEKK2, retest | binding response (% of control), % at 10 µM | bead flow cytometry, Alexa488-MEK5 binding to MEKK2 WT; actives lie on both sides | shares compounds with MEKK3 PB1 HTS | actives 2.4% (n = 5,900) | AID 1892; in the data active = binding response below about 16% or above about 210%; inactive = in between
MEKK2mut-MEK5 – signal of MEK5 binding to mutant human MEKK2, retest; shares compounds with MEKK3 PB1 HTS; bead flow cytometry, Alexa488-MEK5 binding to MEKK2 mutant; percent response, % at 10 µM; actives 2% (n = 5,900); in the data active = percent response mostly above about 71%, no sharp cut-off; inactive = mostly below about 38%;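 note: higher means compound restores mutant binding toward wildtype level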
MEKK3 confirm – MEKK3-MEK5 PB1 inhibition, single concentration confirmation; shares compounds with MEKK3 PB1 HTS; bead flow cytometry, Alexa488-MEK5 binding to MEKK3; active compounds read low; binding response (% of control), % at 10 µM; actives 1.8% (n = 5,900); AID 1894;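 active = binding response below 72% of control, or above a set upper limit, though filed actives all read lower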;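 note: 100% = DMSO only wells and 0% = binding blocked by excess unlabeled MEK5; lower values mean stronger disruption of MEK5 binding to MEKK3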
* marks the source's active call; other numbers are inactive results; i = inactive; ? = inconclusive; / = no result given; [ ] = another dose, or the depositor's remark. Most compounds without a hit are left out; they make up all but 3% or so of the library.

SMILES | UCH37 DUB inh | Apaf-1 inh | MEKK2 WT-MEK5 | UBC13 polyUb | MEKK3 PB1 HTS | MEKK2mut PB1 HTS | MEKK2wt confirm | MEKK2mut-MEK5 | MEKK3 confirm
C=CCN1C(=O)NC(=O)/C(=C/c2ccc(OC)c(CSc3ccccn3)c2)C1=O | 5 | 2 | 80 | 3 | 80*[inhibitor] | -20 | 99 | -2 | 99
COc1ccc(C(CC(=O)N2CCC3(CC2)OCCO3)NS(=O)(=O)c2ccc(C)cc2)cc1 (stereo not given) | 4 | 1 | 88 | 3 | 78*[inhibitor] | -11 | 102 | 7 | 105
CN(C)CCN(CC1CCCN(Cc2ccccc2F)C1)C(=O)Cc1ccccc1F (stereo not given) | 4 | / | 121 | / | 111 | 30* | 115 | 5 | 102
c1cncc(C2CCCCN2Cc2ccc3c(c2)OCO3)c1 (stereo not given) | 2 | 1 | 101 | 2 | 97 | 0 | / | / | /
CCN(CC)c1ccc(N=Cc2c(O)n(Cc3ccco3)c(=O)[nH]c2=O)cc1 | 2 | 1 | 92 | -12 | 97 | -5 | / | / | /
Cc1cc(C=C2C(=O)N(C)C(=S)N(C)C2=O)c(C)n1C1CCCCC1 | -3 | 9 | 72*[inhibitor] | -30 | 95 | -21 | 82 | -9 | 99
COc1ccc(N2C(=O)/C(=C/c3cc(C)n(-c4ccc(C)cn4)c3C)C(=O)NC2=S)c(OC)c1 | 4 | -11 | 33*[inhibitor] | -7 | 51 | -20 | 85 | -5 | 98
O=C(N/N=C/c1c(O)n(CCC2=CCCCC2)c(=S)[nH]c1=O)c1ccccc1 | -94 | 9 | 108 | -18 | 154* | 0 | 99 | -2 | 104
COc1ccc(CNC(C)Cc2cccs2)cc1 (stereo not given) | 3 | -11 | 96 | -8 | 95 | -4 | / | / | /
NCCCN1CCN(c2ccccc2)CC1 | 1 | -2 | 152* | -7 | 98 | 28 | 133 | 25 | 101
C=CC1CN2CCC1CC2C(OC(C)=O)c1ccnc2ccc(OC)cc12 (stereo not given) | -5 | -9 | 102 | 4 | 98 | 0 | / | / | /
O=C1N(c2cccc(Cl)c2)C(c2cccnc2)N2CCCN12 (stereo not given) | 2 | -5 | 77 | -1 | 74*[inhibitor] | -11 | 101 | -1 | 103
CC(C)OC(=O)c1c(N)n(Cc2ccco2)c2nc3ccccc3nc12 | i | 4 | 105 | -7 | 105 | -2 | / | / | /
O=c1[nH]c(O)c(/C=C2/C=CC(c3cc(Cl)ccc3Cl)=N2)c(=O)[nH]1 | 7 | 12 | 63*[inhibitor] | -7 | 109 | 1 | 66 | -14 | 95
CCN(CC)c1ccc(/C=N/c2sc3c(c2C#N)C2CCN3CC2)c(O)c1 | / | / | 96 | / | 109 | 92* | 84 | -22 | 93
CCc1ccc(NC2=NCCCS2)cc1 | 3 | -7 | 105 | 9 | 102 | 3 | / | / | /
O=C(O)CC1OCC=C2CN3CCC45c6ccccc6NC4C1C2CC35 (stereo not given) | / | 0 | 98 | 1 | 94 | 1 | / | / | /
CCN(CC)CCCOC(=O)C(OC)(c1ccccc1)c1ccccc1 | 1 | -5 | 105 | 8 | 103 | 4 | / | / | /
CCOC(=O)c1c(/N=C/c2c(O)n(-c3ccccc3F)c(=S)[nH]c2=O)sc2c1CCCC2 | -8 | 2 | 64*[inhibitor] | -3 | 91 | -34 | 51 | -23 | 92
CCN(CC)c1ccc(CN(C)CCc2ccc(OC)c(OC)c2)cc1 | 4 | -17 | 135* | 13 | 115 | 24* | 114 | 7 | 107
Clc1ccc(CSC(Cn2ccnc2)c2ccc(Cl)cc2Cl)cc1 (stereo not given) | 3 | 39 | 103 | 44 | 104 | 5 | / | / | /
O=C(O)CCC(=O)NCCC1=c2ccccc2=N/C1=C\c1c(O)n(Cc2ccc(F)cc2)c(=S)[nH]c1=O | 4 | 2 | 83 | -10 | 93 | -7 | / | / | /
N#Cc1c(Cl)nc(Cl)c2c1CCN(Cc1ccccc1)C2 | / | 3 | 114 | 16 | 183* | 2 | 104 | 3 | 99
CC(C)n1nnnc1CN1CCN(C)CC1 | 5 | -3 | 101 | 2 | 98 | -2 | / | / | /
C[C@]12CC[C@H](O)CC1=CCC1C2CC[C@@]2(C)C1C[C@@H]1CC(=O)O[C@@H]12 (stereo not given in full) | -1 | -3 | / | 13 | / | / | / | / | /
SMILES | UCH37 DUB inh | Apaf-1 inh | MEKK2 WT-MEK5 | UBC13 polyUb | MEKK3 PB1 HTS | MEKK2mut PB1 HTS | MEKK2wt confirm | MEKK2mut-MEK5 | MEKK3 confirm
Cc1cccn2c(=O)c3c(nc12)N1CCc2ccccc2C1C1(C3)C(=O)NC(=O)N(C)C1=O (stereo not given) | -6 | 3 | 103 | 17 | 99 | 7 | / | / | /
CCN(CC)c1ccc(N=Cc2c(O)n(CCc3ccc(OC)c(OC)c3)c(=O)[nH]c2=O)cc1 | -2 | / | 117 | / | 104 | 19 | / | / | /
COC(=O)C1=CO[C@H](C)[C@H]2CN3CC[C@@]4(C(=O)Nc5ccccc54)[C@@H]3C[C@H]12 | 1 | 8 | 102 | 5 | 103 | 3 | / | / | /
C[N+]1(C)C2CC[C@H]1CC(OC(=O)C(CO)c1ccccc1)C2 (stereo not given in full) | 5 | -6 | / | -4 | / | / | / | / | /
CN1CCN(c2ccc(S(C)(=O)=O)cc2[N+](=O)[O-])CC1 | 4 | -2 | 102 | -6 | 107 | -1 | / | / | /
CC1CC(C)CN(CC(=O)c2ccc(OC(F)F)cc2)C1 (stereo not given) | 6 | -4 | 106 | -1 | 106 | 24 | / | / | /
CCCCn1c(=O)c(C(=O)NCc2ccccc2Cl)c(O)c2ccccc21 | -1 | -3 | 102 | 8 | 98 | 1 | / | / | /
COc1cccc(C2CC3C(=O)C=CC2N3Cc2ccccc2)c1 (stereo not given) | -1 | 15 | 105 | -11 | 157* | 1 | 98 | -9 | 99
COc1ccc(N2C(=O)/C(=C/c3ccc(C)o3)C(=O)NC2=S)cc1 | 1 | 6 | 91 | -22 | 97 | -3 | / | / | /
O=c1[nH]c(=S)n(CCC2=CCCCC2)c(O)c1C=NCc1cccnc1 | 3 | 1 | 99 | -10 | 102 | 3 | / | / | /
COc1ccc(OC)c(N2C(=O)/C(=C/c3ccco3)C(=O)NC2=S)c1 | 52* | 73* | 66*[inhibitor] | ? | 85 | -25 | 98 | 2 | 100
CN1CC=C(/C=C/c2ccc(-c3ccccc3)cc2)CC1 | -16 | 23 | 167* | 15 | 110 | 10 | 163 | 30 | 104

Source: PubChem
